How the values were obtained:
SH-SY5Y cells [1] = assay: Hydrogen peroxide cytotoxicity, SRB assay; type: cell-based, human; settings: in the presence of I3MT3
Outline: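 SH-SY5Y cells (MEM-F12, 15% FBS, 37 °C, 5% CO2) exposed to 100 μM H2O2 ± test compound ± I3MT3 for 24 h at 37 °C. Fixed with 10% TCA for 1 h at 4 °C, washed, then stained 1 h at room temperature with 0.04% w/v SRB in 1% acetic acid. Washed with 1% acetic acid, dried, dye dissolved in 10 mM Tris base (pH 10.5), A510 read. One-way ANOVA with Tukey test.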

SH-SY5Y cells [2] = assay: Aβ1-42 amyloid toxicity assay, CCK-8; type: cell-based, human
Outline: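 Human neuroblastoma SH-SY5Y cells in MEM-F12 (1:1) with 15% FBS, at 37 °C and 5% CO2, grown to 70% confluence. Monomer-rich Aβ1-42 (HFIP-treated, sonicated) added at 20 μM with or without varying test compound concentrations, ± I3MT3, for 24 h; scrambled Aβ peptide as control. CCK-8 added for 3 h at 37 °C, absorbance at 450 nm. One-way ANOVA with Tukey test.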

[3] = DPPH radical scavenging assay; type: biochemical; settings: read-out: IC50, DPPH radical scavenging; DPPH 150 μM, 30 min, room temperature
Outline: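 Test compound at various concentrations incubated with DPPH (150 μM in 80% ethanol) for 30 min at room temperature. Radical scavenging read as absorbance at 517 nm.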

Row | SMILES | exacerbation of H2O2 cytotoxicity, rise over H2O2 alone (SH-SY5Y cells [1]) | effect of 3MST inhibitor on protective effect of sulfanegen against Aβ1-42 toxicity (SH-SY5Y cells [2]; Aβ1-42 20 μM + sulfanegen + I3MT3) | exacerbation of Aβ1-42 cytotoxicity, rise over Aβ1-42 alone (SH-SY5Y cells [2]; in the presence of I3MT3) | IC50 [3]
1 | Cc1cc(=O)[nH]c(SCC(=O)c2cccc3ccccc23)n1 [I3MT3] | 20% | completely abolished | 10% | 
2 | O=C1O[C@H]([C@@H](O)CO)C(O)=C1O [ascorbic acid] |  |  |  | 141 µM

From PMC9530613 (Redox Biology, 2022)
